In data set [1] the test system is Human immunodeficiency virus 1. The data set is described as follows: Antiviral activity against HIV1 3B replication in human MT2 cells exposed to light assessed as inhibition of p24 production after 4 days by ELISA. To be noted: Human immunodeficiency virus 1, 3B, MT2, 96 h.
Data set [2] relates to Human immunodeficiency virus 1. The data set is described as follows: Antiviral activity against HIV1 3B replication in human MT2 cells under dark condition assessed as inhibition of p24 production after 4 days by ELISA. To be noted: Human immunodeficiency virus 1, 3B, MT2, 96 h. For orientation: In an ELISA, binding on a coated surface is turned into a signal by an enzyme label.

For data set [3], the system named is Human immunodeficiency virus 1. The data set is described as follows: Antiviral activity against HIV1 isolate 94UG103 replication in human PBMC assessed as inhibition of p24 production after 7 days by ELISA. Conditions: Human immunodeficiency virus 1, isolate 94UG103, 168 h.
The subject of the next data set is MT2. Description: Cytotoxicity against human MT2 cells after 4 days by XTT assay. To be noted: mt2, 96 h. The data set is classed as cell-based. The method in brief:
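Graded compound concentrations mixed with equal volume of MT-2 cells (5×10^5/mL), 37 °C for 4 days. XTT (1 mg/mL) with 0.02 μM phenazine methosulphate added, absorbance at 450 nm read after 4 h; CC50 calculated with CalcuSyn.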

A short description of data set [4]: Selectivity index, ratio of CC50 for human MT2 cells to EC50 for HIV1 3B replication in human MT2 cells exposed to light. To be noted: read-out: Ratio CC50/EC50. Type of data set: toxicity, cell-based.

In ChEMBL document CHEMBL1155226, “Design, synthesis, and structure-activity relationship of a novel series of 2-aryl 5-(4-oxo-3-phenethyl-2-thioxothiazolidinylidenemethyl)furans as HIV-1 entry inhibitors” (J Med Chem, 2009) one finds EC50, CC50 and selectivity ratio data, which are given here for 15 molecules.

Structures are written as SMILES. pEC50: −log10 of the molar value.

As usually defined, the pEC50 is the EC50 on a negative log10 scale, so that one unit is a factor of ten. For orientation: CC50 means the concentration that lowers cell viability or growth by half. Low values mean greater toxicity to the cells, high ones lower toxicity to the cells. Regarding `O=C(O)c1cc(-c2ccc(/C=C3\SC(=S)N(CCc4ccccc4)C3=O)o2)ccc1O`, the pEC50 in data set [1] is 5.89; in data set [2], 6.58; in data set [3] it was 5.58. The same molecule had a half-maximal cytotoxic concentration (CC50) with MT2 of 14800 nM. The selectivity ratio in data set [4] was 12.

On to `Cc1c(C(=O)O)cncc1-c1ccc(/C=C2\SC(=S)N(CCc3ccccc3)C2=O)o1`, for which the negative-log EC50 (pEC50) in data set [1] was 6.41; in data set [2], 6.27; in data set [3], 5.39. Besides, the CC50 in the data set on MT2 turned out to be 78900 nM. In data set [4], the selectivity ratio is 202.

Regarding `Cc1c(C(=O)O)cccc1-c1ccc(/C=C2\SC(=S)N(CCc3ccccc3)C2=O)o1`, the negative logarithm of the EC50 (pEC50) was 7.37 in data set [1], 7.04 in data set [2] and 6.19 in data set [3]. This molecule also had a CC50 in the data set on MT2 of 26800 nM. In addition, the selectivity ratio in data set [4] came out at 624.

In the case of `O=C(O)c1cc(-c2ccc(/C=C3\SC(=S)N(CCc4ccccc4)C3=O)o2)cnc1Cl`, the pEC50 was 6.63 in data set [1], 6.00 in data set [2] and 6.22 in data set [3]. In the data set with MT2, this molecule showed a CC50 of 38400 nM. The selectivity ratio in data set [4] turned out to be 165.

Turning to `O=C(O)c1cc(-c2ccc(/C=C3\SC(=S)N(CCc4ccccc4)C3=O)o2)cnc1Br`, the values for the pEC50 in data set [1], in data set [2] and in data set [3] were 6.57, 6.64 and 6.45, respectively. Also, in the data set on MT2, the cytotoxic concentration (CC50) came to 5530 nM. Besides, the selectivity ratio in data set [4] turned out to be 40.

With `CCc1ccc(-c2ccc(/C=C3\SC(=S)N(CCc4ccccc4)C3=O)o2)cc1C(=O)O`, the negative-log EC50 (pEC50) in data set [1] was 7.09; in data set [2], 7.52; in data set [3], 6.75. The molecule further returned a CC50 in the data set with MT2 of 17400 nM. Besides, in data set [4], the selectivity ratio amounted to 215.

In the case of `Cc1ccc(-c2ccc(/C=C3\SC(=S)N(CCc4ccccc4)C3=O)o2)cc1C(=O)O`, the pEC50 in data set [1] is 7.00; in data set [2] it was 7.51; in data set [3] it was 7.15. The molecule also showed a CC50 in the data set on MT2 of 42100 nM. Also, the selectivity ratio in data set [4] was determined as 426.

Take `O=C(O)c1cc(-c2ccc(/C=C3\SC(=S)N(CCc4ccccc4)C3=O)o2)ccc1Br`: the figures for the pEC50 in data set [1], in data set [2] and in data set [3] were 6.50, 6.80 and 6.78, respectively. Moreover, it took 3290 nM to reach half-maximal cytotoxicity with MT2 (CC50). The selectivity ratio in data set [4] turned out to be 10.

For the molecule `O=C(O)c1cccc(-c2ccc(/C=C3\SC(=S)N(CCc4ccccc4)C3=O)o2)c1Cl`, the figures for the pEC50 in data set [1], in data set [2] and in data set [3] were 7.19, 7.11 and 7.48, respectively. The same molecule gave a CC50 in the data set on MT2 of 6730 nM. For the same molecule, the selectivity ratio in data set [4] was 105.

As for `O=C(O)c1cc(-c2ccc(/C=C3\SC(=S)N(CCc4ccccc4)C3=O)o2)ccc1F`, the figures for the pEC50 in data set [1], in data set [2] and in data set [3] were 7.15, 6.54 and 6.61, respectively. For the same molecule, in the data set with MT2, the CC50 stood at 27000 nM. Further, in data set [4], the selectivity ratio worked out at 380.

In the case of `O=C(O)c1cncc(-c2ccc(/C=C3\SC(=S)N(CCc4ccccc4)C3=O)o2)c1`, the pEC50 in data set [1] is 7.38; in data set [2] it was 7.15; in data set [3], 6.35. The same molecule showed a CC50 in the data set with MT2 of 38400 nM. Besides, the selectivity ratio in data set [4] came out at 915.

As for `COc1ccc(-c2ccc(/C=C3\SC(=S)N(CCc4ccccc4)C3=O)o2)cc1C(=O)O`, the pEC50 in data set [1] is 5.89; in data set [2] it was 6.58; in data set [3] it was 5.65. Also, half-maximal cytotoxicity in the data set on MT2 (CC50) was put at 28700 nM. The selectivity ratio in data set [4] was determined as 22.

With `O=C(O)c1cccc(-c2ccc(/C=C3\SC(=S)N(CCc4ccccc4)C3=O)o2)c1`, the pEC50 in data set [1] was 7.36; in data set [2] it was 7.01; in data set [3] it was 7.13. This molecule also returned a CC50 in the data set on MT2 of 19400 nM. Also, the selectivity ratio in data set [4] was 440.

Turning to `O=C(O)c1cccc(-c2ccc(/C=C3\SC(=S)N(CCc4ccccc4)C3=O)o2)c1F`, the pEC50 in data set [1] is 7.03; in data set [2], 7.23; in data set [3], 6.10. In the data set with MT2, this molecule displayed a CC50 of 78300 nM. The selectivity ratio in data set [4] stood at 835.

For `O=C(O)c1cc(-c2ccc(/C=C3\SC(=S)N(CCc4ccccc4)C3=O)o2)ccc1Cl`, the pEC50 in data set [1] is 7.29; in data set [2], 7.77; in data set [3], 7.14. In the data set with MT2, the CC50 was 16800 nM. In addition, the selectivity ratio in data set [4] is 330.
